pIC50: −log10 of the molar value. Converted amounts (≈) assume the structure as drawn. “And” between values parts separate entries of the source, which are not always exact repeats. Identical values can stand only once.
Key:
Mus musculus [1] = experiment: Drug relative deaths against RXF 944LX cells for a dose of 200 [mg/kg], schedule of d1-5,8-12 by peroral administration in mice; format: functional
Method in brief: (§1)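 Outbred NMRI nude mice, 6-8 weeks old, sex matched to donor patient. s.c. fragments (~25 mg) implanted in both flanks. Randomised at 100-200 mm3, 6-12 tumors per group. Compound in DMSO diluted with PBS/0.05% Tween 80 to 10% final DMSO, given orally daily on days 1-5 and 8-12. Toxic deaths and body weight change recorded.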

Mus musculus [2] = experiment: Growth delay until tumor doubling in days against RXF 944LX cells for a dose of 100 [mg/kg], schedule of d1-5,8-12 by oral administration in mice; format: functional
Method in brief: (§2)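 NMRI outbred nude mice aged 6–8 weeks, sex matched to the donor patient. About 25 mg tumor fragments (MEXF 989 or RXF 944L) implanted s.c. in both flanks. Once tumors reached 100–200 mm3, animals were randomized (6–12 tumors/group). Dosing 100 or 200 mg/kg/day orally on days 1–5 and 8–12, in 10% DMSO/PBS with 0.05% Tween 80. Calipers twice weekly. Outputs: T/C from median tumor weights, growth delay to 200% volume, and body weight change.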

Mus musculus [3] = experiment: Medium maximum body weight change in percentage against RXF 944LX cells for a dose of 100 [mg/kg], schedule of d1-5,8-12 by oral administration in mice; format: functional; method in brief: as §2
Tumor Cell line = experiment: Mean cytotoxicity against a panel of human tumor cell lines; format: functional
Method in brief: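 Modified propidium iodide assay quantifying dead cells by DNA/RNA staining, run on a human tumor cell panel (breast, colon, stomach, lung, melanoma, ovary, renal, soft tissue lines). Growth inhibition expressed as % T/C; IC70 per line from concentration-viability plots. Mean IC70 is the geometric mean across lines; unreached values set to the lowest or highest concentration tested.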

Mus musculus [4] = experiment: Drug relative deaths against RXF 944LX cells for a dose of 100 [mg/kg], schedule of d1-5,8-12 by oral administration in mice; format: functional; method in brief: as §1
SK-OV-3 = experiment: In vitro inhibitory activity against SK-OV-3 cells using XTT proliferation assay.; format: functional, cell-based; conditions: Homo sapiens
Method in brief: (§3)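 XTT proliferation assay measuring cellular metabolic activity after 48 h incubation with compound. Compounds dissolved in DMSO at 1 mg/mL stock. IC50 or estimates obtained by nonlinear regression. Each experiment at least in duplicate.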

Mus musculus [5] = experiment: Drug relative deaths against MEXF 989 cells for a dose of 100 [mg/kg], schedule of d1-5,8-12 by oral administration in mice; format: functional; method in brief: as §1
Mus musculus [6] = experiment: Medium maximum body weight change in percentage against MEXF 989 cells for a dose of 200 [mg/kg], schedule of d1-5,8-12 by peroral administration in mice; format: functional; method in brief: as §2
HeLa = experiment: In vitro inhibitory activity against HeLa/KB cells using XTT proliferation assay.; format: functional, cell-based; conditions: Homo sapiens; method in brief: as §3
Mus musculus [7] = experiment: Optimum tumor weight of treated / control animals in % (deviation) for a dose of 100 [mg/kg], schedule of d1-5,8-12 by oral administration in mice; format: functional; method in brief: as §2
U373 MG [8] = experiment: Cell cycle arrest activity against U373 astrocytoma cells.; conditions: Homo sapiens
Mus musculus [9] = experiment: Growth delay until tumor doubling in days against MEXF 989 cells for a dose of 100 [mg/kg], schedule of d1-5,8-12 in mice by oral administration.; format: functional; method in brief: as §2
Mus musculus [10] = experiment: Growth delay until tumor doubling in days against MEXF 989 cells for a dose of 200 [mg/kg], schedule of d1-5,8-12 by peroral administration in mice; format: functional; method in brief: as §2
U373 MG [11] = experiment: Cytotoxicity against U373 astrocytoma cells.; format: functional, cell-based, U-373MG ATCC; conditions: Homo sapiens; method in brief: as §3
Mus musculus [12] = experiment: Drug relative deaths against MEXF 989 cells for a dose of 200 [mg/kg], schedule of d1-5,8-12 by peroral administration in mice; format: functional; method in brief: as §1
Mus musculus [13] = experiment: Medium maximum body weight change in percentage against MEXF 989 cells for a dose of 100 [mg/kg], schedule of d1-5,8-12 by oral administration in mice; format: functional; method in brief: as §2
Mus musculus [14] = experiment: Medium maximum body weight change in percentage against RXF 944LX cells for a dose of 200 [mg/kg], schedule of d1-5,8-12 by peroral administration in mice; format: functional; method in brief: as §2

COc1ccc2[nH]c(C(=O)c3ccccc3)cc2c1
Activity (Mus musculus [1]): 0%
GD200 (Mus musculus [2]): -0.4 days
BWC (Mus musculus [3]): 11%
IC70 (Tumor Cell line): 0.22 µg/mL (≈ 0.875 µM)
Activity (Mus musculus [4]): 0%
pIC50 (SK-OV-3): 6.17
Activity (Mus musculus [5]): 0%
BWC (Mus musculus [6]): 3%
pIC50 (HeLa): 7.17
T/C (d) (Mus musculus [7]): 34% and 100%
pIC50 (U373 MG [8]): 7.20
GD200 (Mus musculus [9]): 4.8 days
GD200 (Mus musculus [10]): 12.9 days
pIC50 (U373 MG [11]): 7.13
Activity (Mus musculus [12]): 0%
BWC (Mus musculus [13]): 11%
BWC (Mus musculus [14]): 1%

Reference: ChEMBL document CHEMBL1134638, “Synthetic 2-aroylindole derivatives as a new class of potent tubulin-inhibitory, antimitotic agents” (J Med Chem, 2001)
